Reference: ChEMBL document CHEMBL1148492, “Synthesis and structure-activity relationship study of potent cytotoxic analogues of the marine alkaloid Lamellarin D” (2006)
Calls of active or inactive are those of the source. The calls are words filed in the database; no cut-off is given here.

Tests used:
A549 [1] = assay: Antiproliferative activity against human A549 cell line after 72 hrs by SRB assay at 10 ug/mL; assay type: functional, cell-based
MDA-MB-231 [2] = assay: Antiproliferative activity against human MDA-MB-231 cell line after 72 hrs by SRB assay; assay type: functional; conditions: MDA-MB-231, 72 h
Procedure, shortened: (§1)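 Cells seeded at 5×10³/well in RPMI and allowed to attach in drug-free medium for 18 h. Compounds were added in DMSO/H2O (3:7) and exposure was continuous for 72 h. Cells were then fixed with cold 50% TCA for 60 min at 4°C, stained with 0.4% SRB in 1% acetic acid for 10 min at room temperature, solubilized in Tris, and OD was read at 490 nm. GI50 was derived from 100×[(T−T0)/(C−T0)]=50.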

HT-29 [3] = assay: Antiproliferative activity against human HT29 cell line after 72 hrs by SRB assay; assay type: functional; conditions: HT-29, 72 h; procedure, shortened: as §1
MDA-MB-231 [4] = assay: Antiproliferative activity against human MDA-MB-231 cell line after 72 hrs by SRB assay at 10 ug/mL; assay type: functional, cell-based
HT-29 [5] = assay: Antiproliferative activity against human HT29 cell line after 72 hrs by SRB assay at 10 ug/mL; assay type: functional, cell-based
A549 [6] = assay: Antiproliferative activity against human A549 cell line after 72 hrs by SRB assay; assay type: functional; conditions: A549, 72 h; procedure, shortened: as §1

GI50 (MDA-MB-231 [2]) [µM] | GI50 (HT-29 [3]) [µM] | GI50 (A549 [6]) [µM] | Compound | Activity (A549 [1]) | Activity (MDA-MB-231 [4]) | Activity (HT-29 [5])
9.9 | 9.7 | – | COC(=O)c1c(-c2ccc(OC)cc2)c(-c2ccc(OC)cc2)c2c3cc(OC)c(O)cc3ccn12 | inactive | – | –
– | – | – | COC(=O)c1cc(-c2cc(OC)c(OC)c(OC)c2)c2n1CCc1cc(OC(C)C)c(OC)cc1-2 | inactive | inactive | inactive
– | – | – | COC(=O)c1c(-c2cc(OC)c(OC(C)C)cc2OC(C)C)c(-c2ccc(OC(C)C)c(OC)c2)c2n1CCc1cc(OC(C)C)c(OC)cc1-2 | inactive | inactive | inactive
0.98 | 1 | 0.81 | COC(=O)c1c(-c2ccc(OC)c(OC)c2)c(-c2ccc(OC)c(OC)c2)c2n1CCc1cc(OC(C)C)c(OC)cc1-2 | – | – | –
18.3 | 8.9 | – | COC(=O)c1c(-c2cccc([N+](=O)[O-])c2)c(-c2cccc([N+](=O)[O-])c2)c2c3cc(OC)c(O)cc3ccn12 | inactive | – | –
– | – | – | COC(=O)c1c(-c2ccc(OC)c(OC)c2)c(-c2ccc(O)c(OC)c2)c2c3cc(OC)c(O)cc3ccn12 | inactive | inactive | inactive
0.71 | 7.9 | 0.45 | COC(=O)c1c(-c2cc(OC)c(O)cc2O)c(-c2ccc(O)c(OC)c2)c2c3cc(OC)c(O)cc3ccn12 | – | – | –
19.7 | – | 20.4 | COC(=O)c1c(-c2cccs2)c(-c2cccs2)c2c3cc(OC)c(O)cc3ccn12 | – | – | inactive
– | 34 | 67.9 | COC(=O)c1c(-c2cc(OC)c(OC)c(OC)c2)c(-c2cc(OC)c(OC)c(OC)c2)c2n1CCc1cc(OC(C)C)c(OC)cc1-2 | – | inactive | –
26.3 | – | – | COC(=O)c1cc(-c2cccs2)c2c3cc(OC)c(O)cc3ccn12 | inactive | – | inactive
3.2 | 7.1 | 4.7 | COC(=O)c1c(-c2cc(O)c(O)cc2O)c(-c2cc(OC)ccc2OC)c2c3cc(OC)c(O)cc3ccn12 | – | – | –
– | – | – | COC(=O)c1cc(-c2cc(OC)c(OC)c(OC)c2)c2c3cc(OC)c(O)cc3ccn12 | inactive | inactive | inactive
7.5 | 8.1 | 7.1 | COC(=O)c1c(-c2ccc(O)c(OC)c2)c(-c2ccc(O)c(OC)c2)c2c3cc(OC)c(O)cc3ccn12 | – | – | –
– | – | – | COC(=O)c1c(-c2cc(OC)c(O)cc2OC)c(-c2ccc(O)c(OC)c2)c2c3cc(OC)c(O)cc3ccn12 | inactive | inactive | inactive
– | – | – | COC(=O)c1c(-c2ccc(OC)c(OC)c2)c(-c2ccc(OC)c(OC)c2)c2c3cc(OC)c(O)cc3ccn12 | inactive | inactive | inactive
10.1 | 11.3 | 18 | COC(=O)c1c(-c2cccc([N+](=O)[O-])c2)c(-c2cccc([N+](=O)[O-])c2)c2n1CCc1cc(O)c(OC)cc1-2 | – | – | –
13.7 | – | – | COC(=O)c1c(-c2ccc(N(C)C)cc2)c(-c2ccc(N(C)C)cc2)c2n1CCc1cc(O)c(OC)cc1-2 | inactive | – | inactive
8.5 | – | 14.3 | COC(=O)c1c(-c2ccc(O)c(OC)c2)c(-c2ccc(O)c(OC)c2)c2n1CCc1cc(O)c(OC)cc1-2 | – | – | inactive
– | – | – | COC(=O)c1cc(-c2ccc(OC(C)C)c(OC)c2)c2n1CCc1cc(OC(C)C)c(OC)cc1-2 | inactive | inactive | inactive
– | – | – | COC(=O)c1cc(-c2ccc(N(C)C)cc2)c2n1CCc1cc(OC(C)C)c(OC)cc1-2 | inactive | inactive | inactive
3.1 | 17.1 | 5 | COC(=O)c1c(-c2cc(OC)c(O)cc2O)c(-c2ccc(O)c(OC)c2)c2n1CCc1cc(O)c(OC)cc1-2 | – | – | –
10.5 | 8.4 | 13.7 | COC(=O)c1c(-c2cc(O)c(O)cc2O)c(-c2cc(OC)ccc2OC)c2n1CCc1cc(O)c(OC)cc1-2 | – | – | –
7.1 | 6.9 | 14.7 | COC(=O)c1c(-c2ccc(O)c(OC)c2)c(-c2ccc(O)c(OC)c2)c2n1CCc1cc(OC(C)C)c(OC)cc1-2 | – | – | –

GI50 (MDA-MB-231 [2]) [µM] | GI50 (HT-29 [3]) [µM] | GI50 (A549 [6]) [µM] | Compound | Activity (A549 [1]) | Activity (MDA-MB-231 [4]) | Activity (HT-29 [5])
10.6 | – | 20.8 | COC(=O)c1c(-c2ccc(O)cc2O)c(-c2cccc(O)c2)c2c3cc(OC)c(O)cc3ccn12 | – | – | inactive
– | – | – | COC(=O)c1c(-c2cc(OC)c(OC)c(OC)c2)c(-c2cc(OC)c(OC)c(OC)c2)c2c3cc(OC)c(O)cc3ccn12 | inactive | inactive | inactive
22.3 | 18 | 14.2 | COC(=O)c1cc(-c2ccc(O)c(OC)c2)c2n1CCc1cc(O)c(OC)cc1-2 | – | – | –
– | – | – | COC(=O)c1cc(-c2ccc(N(C)C)cc2)c2n1CCc1cc(O)c(OC)cc1-2 | inactive | inactive | inactive
15 | 10.1 | 9.8 | COC(=O)c1c(-c2ccc(O)cc2)c(-c2ccc(O)c(OC)c2)c2c3cc(OC)c(O)cc3ccn12 | – | – | –
11.2 | 23.9 | 10.9 | COC(=O)c1cc(-c2ccc(O)c(OC)c2)c2c3cc(OC)c(O)cc3ccn12 | – | – | –
– | – | – | COC(=O)c1c(-c2ccc(OC(F)(F)F)cc2)c(-c2ccc(OC(F)(F)F)cc2)c2c3cc(OC)c(O)cc3ccn12 | inactive | inactive | inactive
– | – | – | COC(=O)c1c(-c2ccc(O)cc2O)c(-c2cccc(O)c2)c2n1CCc1cc(O)c(OC)cc1-2 | inactive | inactive | inactive
– | – | – | COC(=O)c1c(-c2ccc(O)cc2)c(-c2ccc(O)cc2)c2n1CCc1cc(O)c(OC)cc1-2 | inactive | inactive | inactive
– | – | – | COC(=O)c1c(-c2ccc(OC(F)(F)F)cc2)c(-c2ccc(OC(F)(F)F)cc2)c2n1CCc1cc(O)c(OC)cc1-2 | inactive | inactive | inactive
15.7 | – | 14.7 | COC(=O)c1c(-c2ccc(OC)c(OC)c2O)c(-c2cccc(O)c2)c2n1CCc1cc(O)c(OC)cc1-2 | – | – | inactive
– | – | – | COC(=O)c1c(-c2cccs2)c(-c2cccs2)c2c3cc(OC)c(OC(C)C)cc3ccn12 | inactive | inactive | inactive
7.2 | 18.4 | 6.3 | COC(=O)c1c(-c2cccc(O)c2)c(-c2cccc(O)c2)c2c3cc(OC)c(O)cc3ccn12 | – | – | –
– | 13.6 | – | COC(=O)c1c(-c2cc(OC)c(OC(C)C)cc2OC(C)C)c(-c2ccc(OC(C)C)c(OC)c2)c2c3cc(OC)c(OC(C)C)cc3ccn12 | inactive | inactive | –
12.7 | – | – | COC(=O)c1cc(-c2cc(OC)ccc2OC)c2n1CCc1cc(O)c(OC)cc1-2 | inactive | – | inactive
14.4 | 10.3 | 9.2 | COC(=O)c1c(-c2ccc(OC)cc2)c(-c2ccc(OC)cc2)c2n1CCc1cc(O)c(OC)cc1-2 | – | – | –
– | – | – | COC(=O)c1c(-c2cccs2)c(-c2cccs2)c2n1CCc1cc(OC(C)C)c(OC)cc1-2 | inactive | inactive | inactive
7.7 | – | 11.2 | COC(=O)c1c(-c2ccc(OC)c(OC)c2)c(-c2ccc(OC)c(OC)c2)c2n1CCc1cc(O)c(OC)cc1-2 | – | – | inactive
19.9 | – | 13.3 | COC(=O)c1cc(-c2cc(OC)ccc2OC)c2c3cc(OC)c(O)cc3ccn12 | – | – | inactive
4.1 | 9.8 | 3.5 | COC(=O)c1c(-c2ccc(O)cc2)c(-c2ccc(O)cc2)c2c3cc(OC)c(O)cc3ccn12 | – | – | –
7.6 | – | 8.9 | COC(=O)c1c(-c2cc(OC)c(O)cc2OC)c(-c2ccc(O)c(OC)c2)c2n1CCc1cc(O)c(OC)cc1-2 | – | – | inactive
19 | 18.1 | 20.3 | COC(=O)c1cc(-c2ccc(O)c(OC)c2)c2n1CCc1cc(OC(C)C)c(OC)cc1-2 | – | – | –

Compound | GI50 (MDA-MB-231 [2]) [µM] | GI50 (HT-29 [3]) [µM] | GI50 (A549 [6]) [µM] | Activity (A549 [1]) | Activity (MDA-MB-231 [4]) | Activity (HT-29 [5])
COc1cc(-c2c3c4cc(OC)c(O)cc4oc(=O)c3n3ccc4cc(O)c(OC)cc4c23)ccc1O [LAMELLARIN D] | 0.25 | 5.1 | 0.2 | – | – | –
